Rows were chosen to be rich in hits. Some 2.8% of all compounds tested hit in one or more screens of this group.
EP2 modulator: modulates human prostaglandin E2 receptor EP2 signaling; P43116; hit rate 0.83% among 260,000; EP2-expressing cells, cAMP HTRF FRET, PGE2 co-stimulation; AID 940; induction, % at 25 µM;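 active = compounds whose cAMP rise, as percent of the full-agonist control response, exceeds 60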;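 note: rat C6 glioma line stably carrying human EP2 under a CMV promoter; the protocol text gives 20 µM as final concentration; 100% = response of wells given 1 µM PGE2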
Target sequence (P43116 whole entry, looked up): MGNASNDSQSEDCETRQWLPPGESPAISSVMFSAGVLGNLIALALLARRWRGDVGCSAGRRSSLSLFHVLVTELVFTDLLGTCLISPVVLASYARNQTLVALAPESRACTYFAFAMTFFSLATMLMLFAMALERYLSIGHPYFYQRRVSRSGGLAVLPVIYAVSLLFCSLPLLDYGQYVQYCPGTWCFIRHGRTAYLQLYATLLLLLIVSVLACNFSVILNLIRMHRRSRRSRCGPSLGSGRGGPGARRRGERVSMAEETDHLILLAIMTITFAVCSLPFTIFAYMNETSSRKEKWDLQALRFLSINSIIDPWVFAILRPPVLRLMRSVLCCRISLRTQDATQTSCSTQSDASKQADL
PGE2 EP2 inh: inhibitors of human EP2 prostaglandin E2 receptor; inhibition, % at 25 µM; C6 glioma cells expressing human EP2, cAMP TR-FRET; cells stimulated with saturating PGE2; P43116; hit rate 0.52% among 260,000;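 active = percent inhibition above 40 after rounding to a whole number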;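 note: rat C6 glioma host cells with rolipram phosphodiesterase inhibitor present; the protocol text gives 20 µM as final concentration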
NPY Y1 blocker: antagonists of human neuropeptide Y receptor Y1. P25929. HEK293-CNG Y1 cells, membrane potential fluorescence; NPY at EC95, then isoproterenol. inhibition, % at 3.6 µM. hit rate 1% among 200,000;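 active = inhibition above the campaign mean inhibition of all tested compounds plus 3 SD, cut at about 20% in these data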;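 note: 0% = DMSO wells given NPY plus isoproterenol and 100% = isoproterenol alone without NPY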
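Material: HEK293 cells co-expressing NPY Y1 receptor and cyclic-nucleotide gated channel. Timing: compound incubation 1 h at room temperature, readout 45 min post-stimulation. Signal: fluorescence, membrane potential probe.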
NPY Y2 blocker: blocks the human neuropeptide Y Y2 receptor | P49146 | NPY-Y2 expressing cells, antagonist mode | inhibition, % at 2.7 µM | hit rate 0.99% among 140,000 | AID 793; in the data active = inhibition above about 17%;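 note: 0% = vehicle with agonist challenge and 100% = reference antagonist with challenge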
NPY-Y1 PAM-ag: potentiators or agonists of human neuropeptide Y receptor Y1. P25929. hit rate 0.37% among 220,000. NPY-Y1 expressing cells, potentiator/agonist activation. activation, % at 3.6 µM. AID 1304; in the data active = activation above about 33%, passing the limit was not always enough;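 note: cells stimulated with NPY at EC10 then isoproterenol at EC100; 0% = low agonist plus stimulus and 100% = saturating agonist plus stimulus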
NPY2 pot ag: human NPY-Y2 potentiation or agonism, primary screen | P49146 | cells expressing NPY-Y2, potentiator/agonist read-out | activation, % at 3.6 µM | hit rate 0.45% among 220,000; in the data active = activation above about 27%;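 note: cells stimulated with NPY near EC25 plus isoproterenol at EC100; 0% = vehicle plus submaximal agonist and 100% = vehicle plus saturating agonist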
* = called active by the depositor; . = not tested or not shown; ! = a repeat was not active.

SMILES	EP2 modulator	PGE2 EP2 inh	NPY Y1 blocker	NPY Y2 blocker	NPY-Y1 PAM-ag	NPY2 pot ag
N=c1n(CCN2CCOCC2)c2ccccc2n1CC(O)COc1ccccc1 (centres undefined)	11.8	6.0	7.8	11.8	-14.8	-6.3
Cc1cc(=O)cc(C)n1-c1ccccc1N1CCOCC1	14.1	7.6	-0.1	0.3	21.1	-2.0
Cc1ccc2c(c1)cc(CN(CC1CCCO1)C(=O)C1CC1)c1nnnn12 (centres undefined)	22.0	9.1	.	.	.	.
CC1=CC(C)(C)n2c(O)c(N=N)c3c(C)c(C)cc1c32	75.8*	5.4	.	.	-56.8	-60.5
CCCn1c(CN2CCCCC2)nc2c1c(=O)n(C)c(=O)n2C	-41.5	23.5	.	.	.	.
Cc1cccc2cc(C#N)c(NC3CCCCC3)nc12	78.1*	14.8	.	.	.	.
CC1(C)Cc2nc3sc4c(SCC(=O)O)ncnc4c3cc2CO1	-0.5	12.3	.	.	3.3	12.4
O=C(Nc1ccc(S(=O)(=O)N2CCOCC2)cc1)C(=O)NC1CCCCC1	-19.0	10.7	.	.	.	.
Cc1c(N/N=C(\C#N)C(=O)c2ccc(Cl)cc2)c(=O)n(-c2ccccc2)n1C	-0.3	10.6	2.8	2.2	-3.7	-13.3
Nc1nc(N)c2cc(Sc3ccc4ccccc4c3)ccc2n1	-44.2	53.1*	.	.	11.2	7.0
O=C(NCCCn1ccnc1)Nc1ccc(Cl)c(Cl)c1	-12.6	2.0	2.8	0.6	-17.8	1.2
[N-]=[N+]=CC(=O)COC(=O)c1ccccc1	14.9	9.3	.	.	.	.
COc1ccc(COCC(O)CN2CCOCC2)cc1OC (centres undefined)	6.4	20.3	-12.1	-0.9	54.3*	78.5*
CC(C)c1ccc2c(c1)CC[C@@H]1[C@](C)(CN)CCC[C@@]21C	-5.5	89.9*	.	.	.	.
O=C(CSc1nc2ccccc2s1)NCCOc1ccccc1	-6.4	4.7	6.7	7.7	-18.5	-14.3
CC(=O)OCCCNc1cc(Sc2nc3ccccc3s2)c2nonc2c1[N+](=O)[O-]	-21.2	41.2*	-2.7	-0.3	9.6	4.0
O=C(NCCN1CCN(c2ccccc2)CC1)C1CCN(S(=O)(=O)N2CCOCC2)CC1	-6.5	5.2	-1.7	-1.1	31.8*	-8.1
CC(C)C1C(C#N)=C(N)Oc2n[nH]c(CSc3ccccc3)c21 (centres undefined)	-105.5	20.9	.	.	.	.
COc1ccc(C(=O)CSc2nnc(CCc3ccccc3)n2-c2ccccc2)cc1	40.2	5.7	5.8	6.3	-37.0	-25.2
O=C(O)[C@H]1CCCC[C@@H]1c1c2ccc(=O)c(O)c-2oc2c(O)c(O)ccc12	-16.6	41.7*	.	.	.	.
COCC(=O)N1CCN(c2ccc([N+](=O)[O-])cc2)CC1	13.6	20.3	-4.6	4.1	42.2*	18.9
O=c1oc(/C=C/c2ccc(/C=C/c3nc4ccccc4c(=O)o3)cc2)nc2ccccc12	-17.8	19.6	.	.	.	.
CCN(CC)CCC(=O)NC(C)(C)Cc1ccc(O)cc1	9.7	19.5	0.8	1.6	36.9*	-4.3
CCc1ccc(-c2nc(CN3CCC(C(=O)NCc4ccccc4OC)CC3)c(C)o2)cc1	-25.7	9.9	21.1*	18.0*	-57.8	-17.1
Cc1cc2cc(C(c3nnnn3C3CCCCC3)N3CCN(c4ccccc4)CC3)c(=O)[nH]c2cc1C (centres undefined)	24.0	13.4	.	.	.	.
SMILES	EP2 modulator	PGE2 EP2 inh	NPY Y1 blocker	NPY Y2 blocker	NPY-Y1 PAM-ag	NPY2 pot ag
O=C(Cn1ncn2c(cc3ccsc32)c1=O)NC1(c2ccccc2)CCCC1	5.0	5.4	.	.	.	.
CC(=O)OCCCNc1cc(Sc2ccc(C)cc2)c2nonc2c1[N+](=O)[O-]	6.3	4.8	0.5	3.0	0.8	9.9
O=C(Cc1ccccc1)NNC(=O)Nc1cccc(Cl)c1	13.5	10.8	-2.1	7.0	11.0	4.1
Cc1ccc2nc(N/N=C/c3cccc(C)n3)cc(C)c2c1	-44.9	40.2*	.	.	.	.
O=c1[nH]c2cc(Cl)c([N+](=O)[O-])nc2[nH]1	6.3	4.0	22.1*	17.8*	-61.2	-14.7
CCOC(=O)CN1C(=O)N[C@@H](c2ccc(Br)cc2)C(C(=O)OC)=C1C	-0.4	10.0	.	.	.	.
COc1ccc(OCc2nc(C#N)c(NCc3ccc(C)cc3)o2)cc1	-108.0	12.6	.	.	.	.
CC1(C)Cc2nc3sc4c(SCC(=O)NCc5ccccc5)ncnc4c3cc2CO1	63.2*	24.2	-2.2	2.8	2.8	5.7
N=c1c(-c2nc3ccccc3[nH]2)cc(C(=O)c2cccs2)nn1-c1ccc(Cl)cc1	.	7.6	-8.8	0.0	47.7*	42.8*
COc1ccc(-c2nc(-c3cccc(C)c3)no2)cc1OC	-66.0	14.9	5.6	6.5	31.0	8.4
O=C(Nc1cccnc1)c1cc(-c2ccccc2)on1	-17.8	20.5	4.4	5.6	-15.8	-18.7
C=CCN1C(=O)/C(=C/c2ccc(OCC(=O)O)cc2)S/C1=N/c1nccs1	35.4	9.0	5.0	0.9	-34.6	9.4
COc1cccc2c1C(=O)c1c(O)c3c(c(O)c1C2=O)C[C@@](O)(C(=O)CO)C[C@H]3O[C@H]1C[C@@H](N)[C@H](O)[C@@H](C)O1.[W]	15.3	39.8*	.	.	.	.
O=C(CN1C(=O)C2CC=CCC2C1=O)N1CCN(c2ccc([N+](=O)[O-])cc2)CC1 (centres undefined)	-43.4	7.4	.	.	-17.8	0.6
COc1ccc(CN(Cc2ccc(C)o2)C2CC(C)(C)NC(C)(C)C2)cc1CO	-1.5	4.4	.	.	.	.
C(=C\c1ccccc1)/CSc1nnc(-c2ccccc2)n1Cc1ccco1	25.4	5.1	21.1*	25.5*	-32.7	-21.2
COc1ccc(NC(=O)CN2CCN(c3ccccc3C)CC2)cc1	-76.8	9.1	.	.	.	.
CCOC(=O)c1sc(NC(=O)CN2C(=O)NC3(CCCCCCC3)C2=O)c(C(=O)OCC)c1C	1.8	9.6	.	.	68.3*	101.6*
Cc1ccc(CN2C3=NCCCN3c3ccccc32)cc1	-6.0	15.6	10.6	9.2	-40.0	-13.8
O=[N+]([O-])c1ccc(C2CCCC/C2=N/OCc2ccccc2F)c([N+](=O)[O-])c1 (centres undefined)	7.2	12.1	21.1*	18.5*	-33.6	-31.7
CCOC(=O)Cn1nnc2c(sc3nc4c(c(-c5ccccc5)c32)CCC4)c1=O	13.1	11.1	7.5	4.1	-2.0	-8.4
Cc1onc(-c2ccccc2Cl)c1C(=O)OCc1cnc(Cl)s1	64.1*	4.8	3.1	.	-5.2	4.3
Cc1oc2c(c1C(=O)O)C(=O)c1ccccc1C2=O	-40.9	14.2	-3.0	.	-8.1	-4.3
CC1=[N+](C)c2ccc3ccccc3c2C1(C)C	-1.7	11.1	27.0*	21.8*	-71.0	-32.0
COc1cc(S(=O)(=O)NCCC2=CCCCC2)ccc1-n1cnnn1	-18.6	11.3	.	.	.	.
CCC1C(=NO)C(CC)C(c2ccccc2)NC1c1ccccc1 (centres undefined)	62.7*	0.4	5.9	.	4.1	-5.7
O=[N+]([O-])c1ccc(NC(=S)NCCc2ccc(Cl)cc2)cc1	-18.2	73.8*	-5.8	-1.8	36.6	19.2

Compound activity deposited in PubChem by several laboratories.
